Common to all, as to format: cell-based
The test system of one assay is HeLa cells. The experiment in a line: Antiproliferative activity, Kenacid Blue R dye binding cell survival, HeLa. Particulars: Homo sapiens. Put shortly:
(§1)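 Adherent cells seeded at 2,000/well (HeLa, Fem-X) or 6,000/well (LS174); compounds added 20 h later at five double-diluted concentrations (20 mM DMSO stocks, final 0–300 μM). Continuous 72 h exposure, 37 °C, 5% CO2. PBS wash, methanol/acetic acid (3:1) fixation, 0.04% Coomassie R-250 staining, A570. Survival % vs medium-only control after cell-free blank subtraction; IC50 read from survival–concentration plot.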

A further assay concerns Fem-X cells. Briefly: Antiproliferative activity, Kenacid Blue R dye binding cell survival, Fem-X. Particulars: Homo sapiens, 72 h, read-out: IC50 (μM) Fem-X. Put shortly:
as §1

The subject of another assay is K562 cells. Briefly: Antiproliferative activity, Kenacid Blue R dye binding cell survival, K562. Particulars: Homo sapiens, K562, 72 h, read-out: IC50 (μM) K562. Put shortly:
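K562 suspension culture in RPMI 1640 with 10% heat-inactivated FBS, 3 mM glutamine, 25 mM Hepes, pH 7.2. Seeded 3,000 cells/well and dosed 2 h later at five double-diluted concentrations (final 0–300 μM, from DMSO stocks). Exposure was 72 h at 37 °C, 5% CO2. Total protein by Kenacid Blue R (Coomassie R-250) staining, A570, blank-corrected. IC50 taken from survival % vs concentration.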

Another assay deals with LS174 cells. The experiment in a line: Antiproliferative activity, Kenacid Blue R dye binding cell survival, LS174. Particulars: Homo sapiens, LS174, 72 h, read-out: IC50 (μM) LS174. Put shortly: as §1
In another assay the test system is PBMC. The experiment in a line: Cytotoxicity toward healthy peripheral blood mononuclear cells. Particulars: Homo sapiens, 72 h, read-out: IC50 PBMC. The method in brief: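 Unstimulated PBMC (no mitogen) were isolated from heparinized blood of two healthy donors by Lymphoprep gradient and washed three times in Haemaccel. Seeded at 150,000/well, then dosed 2 h later in triplicate at five final concentrations. After 72 h, cells were centrifuged (10 min, 2,000 rpm), fixed in methanol/acetic acid and stained with Kenacid Blue R, and A570 was read. Survival % vs medium control, cell-free blank subtracted.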

[1] abbreviates: read-out: Obtained log(1/(IC50)) (converted).

Here are results for eleven compounds from article PMC3685236 (International Journal of Molecular Sciences, 2007).

Molecules are shown by their SMILES. Read-outs that look alike come from different tables or passages of the source.

`CC(C)Cc1ccc(C(C)(O)CC(=O)O)cc1` (stereo not shown) [Compound 12, 3-Hydroxy-3(4-isobutylphenyl)butanoic acid]: the IC50 is 151 µM in the assay with HeLa cells (72 h, read-out: IC50 (μM) HeLa); 151 µM in the assay with HeLa cells (setting [1]); greater than 200 µM with Fem-X cells; greater than 200 µM in the assay with K562 cells; greater than 200 µM with LS174 cells; greater than 300 µM in the assay on PBMC.

As to `CC(C)(C(=O)O)C(C)(O)c1ccccc1` (stereo not shown) [Compound 11, 3-Hydroxy-2,2-dimethyl-3-phenylbutanoic acid], the IC50 was 133 µM in the assay on HeLa cells (72 h, read-out: IC50 (μM) HeLa); 133 µM with HeLa cells (setting [1]); greater than 300 µM with PBMC.

For the compound `CC(C(=O)O)C(O)c1ccccc1Cl` (stereo not shown) [Compound 3, 3-Hydroxy-2-methyl-3-(2-chlorophenyl)propanoic acid], the IC50 in the assay on HeLa cells (72 h, read-out: IC50 (μM) HeLa) was 97.2 µM; in the assay with HeLa cells (setting [1]) it was 97.3 µM; in the assay on Fem-X cells it was 89 µM; with K562 cells it was 92 µM; with LS174 cells it was 93 µM; with PBMC it was greater than 300 µM.

Turning to `O=C(O)CC(O)c1ccccc1Cl` (stereo not shown) [Compound 8, 3-Hydroxy-3-(2-chlorophenyl)propanoic acid], the IC50 is 118 µM in the assay on HeLa cells (72 h, read-out: IC50 (μM) HeLa); 118 µM with HeLa cells (setting [1]); greater than 200 µM in the assay on Fem-X cells; greater than 200 µM in the assay with K562 cells; greater than 200 µM in the assay with LS174 cells.

For `CC(C)(C(=O)O)C(O)c1ccccc1` (stereo not shown) [Compound 13, 3-Hydroxy-2,2-dimethyl-3-phenylpropanoic acid], the IC50 in the assay on HeLa cells (72 h, read-out: IC50 (μM) HeLa) is 165 µM; with HeLa cells (setting [1]) it was 165 µM.

As for `CC(O)(CC(=O)O)c1ccc(-c2ccccc2)cc1` (stereo not shown) [Compound 4, 3-Hydroxy-3-(4-biphenylyl)butanoic acid], the IC50 is 98.7 µM with HeLa cells (72 h, read-out: IC50 (μM) HeLa); 98.6 µM with HeLa cells (setting [1]); greater than 200 µM in the assay on Fem-X cells; greater than 200 µM in the assay on K562 cells; greater than 200 µM in the assay with LS174 cells; greater than 300 µM in the assay on PBMC.

As for `CC(C)(C(=O)O)C(O)c1ccc(Cl)cc1` (stereo not shown) [Compound 7, 3-Hydroxy-2,2-dimethyl-3-(4-chlorophenyl)propanoic acid], the IC50 with HeLa cells (72 h, read-out: IC50 (μM) HeLa) was 106 µM; in the assay with HeLa cells (setting [1]), 106 µM; in the assay with Fem-X cells it was greater than 200 µM; in the assay with K562 cells, greater than 200 µM; in the assay on LS174 cells, greater than 200 µM; in the assay on PBMC, greater than 300 µM.

As to `CC(C)(C(=O)O)C(C)(O)c1ccc(-c2ccccc2)cc1` (stereo not shown) [Compound 1, 3-Hydroxy-2,2-dimethyl-3-(4-biphenylyl)butanoic acid], the IC50 in the assay on HeLa cells (72 h, read-out: IC50 (μM) HeLa) was 62.2 µM; with HeLa cells (setting [1]), 62.2 µM; in the assay on Fem-X cells it was 205 µM; in the assay on K562 cells it was 141 µM; in the assay on LS174 cells it was 154 µM; with PBMC it was greater than 300 µM.

For `O=C(O)CC(O)(c1ccccc1)c1ccccc1` [Compound 14, 3-Hydroxy-3,3-diphenylpropanoic acid], the IC50 in the assay with HeLa cells (72 h, read-out: IC50 (μM) HeLa) is 183 µM; in the assay with HeLa cells (setting [1]), 182 µM.

Turning to `CC(C)(C(=O)O)C(O)(c1ccccc1)c1ccccc1` [Compound 2, 3-Hydroxy-2,2-dimethyl-3,3-diphenylpropanoic acid], the IC50 in the assay with HeLa cells (72 h, read-out: IC50 (μM) HeLa) was 80.6 µM; in the assay with HeLa cells (setting [1]), 80.5 µM.

Consider `CC(C(=O)O)C(O)(c1ccccc1)c1ccccc1` (stereo not shown) [Compound 6, 3-Hydroxy-2-methyl-3,3-diphenylpropanoic acid], for which the IC50 with HeLa cells (72 h, read-out: IC50 (μM) HeLa) is 99.4 µM; with HeLa cells (setting [1]) it was 99.3 µM.
